B1: Osa-1-4 twister ribozyme (parent)
chain: CCGCCUAACACUGCCAAUGCCGGUCCCAAGCCCGGAUAAAAGUGGAGGGGGCGG

Variants of: B1
Assay: self-cleavage, relative activity (ratio to wild type); higher = more cleavage; co-transcriptional
Procedure, shortened: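 A DNA template encoding a 54-nucleotide twister ribozyme from Oryza sativa was made so that each of the 48 positions downstream of the cleavage site carried 97 % wild-type base and 1 % of each other base. Transcription in vitro ran for 2 h at 37 °C, during which the ribozyme could cleave itself. Reverse transcription used a template-switching oligonucleotide, and the products were PCR-amplified and deep-sequenced. Each read was scored as cleaved or uncleaved by whether upstream sequence was present, and relative activity is the fraction cleaved normalised to wild type.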

Row | Variant | self-cleavage
1 | C11A U43C | 0.1
2 | C11A U43G | 0.56
3 | C11A U43A | 0.76
4 | A10G G44A | 0.72
5 | A10G G44C | 0.81
6 | A10G G44U | 0.87
7 | A10G U37G | 0.87
8 | A10G U37C | 0.95
9 | A10G U37A | 0.67
10 | A10G G47A | 0.13
11 | A10G G47U | 0.12
12 | A10G G47C | 0.07
13 | A10U C33G | 0.01
14 | A10U C33U | 0.04
15 | A10U C33A | 0.02
16 | A10G G22U | 0.16
17 | A10G G22A | 0.38
18 | A10G G22C | 0.05
19 | C11A C27A | 0.12
20 | C11A C27U | 0.08
21 | C11A C27G | 0.04
22 | A10G G49A | 0.07
23 | A10G G49C | 0.07
24 | A10G G49U | 0.09

Row | Variant | self-cleavage
25 | A10U G50U | 0.04
26 | A10U G50A | 0.05
27 | A10U G50C | 0.03
28 | C11A G53C | 0.04
29 | C11A G53A | 0.49
30 | C11A G53U | 0.09
31 | A10U G42U | 0.02
32 | A10U G42C | 0.04
33 | A10U G42A | 0.04
34 | C11A G35A | 0.4
35 | C11A G35U | 0.37
36 | C11A G35C | 0.09
37 | A10U C25G | 0.02
38 | A10U C25U | 0.05
39 | A10U C25A | 0.03
40 | A10U A28C | 0.03
41 | A10U A28G | 0.04
42 | A10U A28U | 0.05
43 | A10U C31U | 0.05
44 | A10U C31G | 0.03
45 | A10U C31A | 0
46 | A10G G19C | 0.09
47 | A10G G19U | 0.13
48 | A10G G19A | 0.28

Row | Variant | self-cleavage
49 | A10U A46G | 0
50 | A10U A46C | 0.02
51 | A10U A46U | 0.03
52 | A10U A40C | 0.01
53 | A10U A40G | 0.05
54 | A10U A40U | 0.05
55 | C11A C33A | 0.06
56 | C11A C33G | 0.04
57 | C11A C33U | 0.2
58 | A10U G47C | 0.02
59 | A10U G47U | 0.02
60 | A10U G47A | 0.02
61 | A10U C14A | 0.02
62 | A10U C14U | 0.04
63 | A10U C14G | 0.03
64 | A10U G23C | 0.02
65 | A10U G23U | 0.01
66 | A10U G23A | 0.03
67 | A10G G23C | 0.05
68 | A10G G23A | 0.1
69 | A10G G23U | 0.05
70 | A10G C33U | 0.33
71 | A10G C33G | 0.07
72 | A10G C33A | 0.1

Row | Variant | self-cleavage
73 | C11G C21A | 0.06
74 | C11G C21G | 0.04
75 | C11G C21U | 0.39
76 | A10G G53C | 0.07
77 | A10G G53U | 0.22
78 | A10G G53A | 0.41
79 | A10U G44A | 0.03
80 | A10U G44U | 0.08
81 | A10U G44C | 0.09
82 | C11A C25U | 0.18
83 | C11A C25A | 0.11
84 | C11A C25G | 0.05
85 | A10U G45C | 0.02
86 | A10U G45A | 0.03
87 | A10U G45U | 0.02
88 | C11A G34A | 0.16
89 | C11A G34U | 0.11
90 | C11A G34C | 0.07
91 | A10U A8U | 0.04
92 | A10U A8C | 0.03
93 | A10U A8G | 0.05
94 | C11A C21U | 0.71
95 | C11A C21A | 0.14
96 | C11A C21G | 0.07

Row | Variant | self-cleavage
97 | A10G G51A | 0.28
98 | A10G G51U | 0.18
99 | A10G G51C | 0.08
100 | A10U C9A | 0.04
101 | A10U C9G | 0.07
102 | A10U C9U | 0.05
103 | A10U G22C | 0.02
104 | A10U G22U | 0.03
105 | A10U G22A | 0.05
106 | A10U G54U | 0.21
107 | A10U G54C | 0.04
108 | A10U G54A | 0.06
109 | A10U A39G | 0.08
110 | A10U A39C | 0.04
111 | A10U A39U | 0.12
112 | C11A C52G | 0.74
113 | C11A C52U | 0.9
114 | C11A C52A | 0.63
115 | C11A C20U | 0.66
116 | C11A C20A | 0.62
117 | C11A C20G | 0.06
118 | C11A G19U | 0.06
119 | C11A G19C | 0.04
120 | C11A G19A | 0.11

Row | Variant | self-cleavage
121 | A10U G13A | 0.01
122 | A10U G13U | 0
123 | A10U G13C | 0.01
124 | C11A | 0.84
125 | C11G | 0.7
126 | A10G G54U | 0.89
127 | A10G G54C | 0.85
128 | A10G G54A | 0.9
129 | C11A G47A | 0.07
130 | C11A G47U | 0.06
131 | C11A G47C | 0.05
132 | C11A G51C | 0.04
133 | C11A G51A | 0.17
134 | C11A G51U | 0.06
135 | A10U A38G | 0.07
136 | A10U A38U | 0.05
137 | A10U A38C | 0.06
138 | A10U C32G | 0.04
139 | A10U C32U | 0.02
140 | A10U C32A | 0.01
141 | A10U G19U | 0.02
142 | A10U G19C | 0.01
143 | A10U G19A | 0.05
144 | A10U A36C | 0.03

Row | Variant | self-cleavage
145 | A10U A36U | 0.04
146 | A10U A36G | 0.05
147 | A10G U43C | 0.96
148 | A10G U43A | 0.79
149 | A10G U43G | 0.3
150 | A10G G13A | 0.08
151 | A10G G13U | 0.04
152 | A10G G13C | 0.03
153 | A10G G48A | 0.07
154 | A10G G48U | 0.06
155 | A10G G48C | 0.06
156 | A10U U24A | 0.03
157 | A10U U24C | 0.02
158 | A10U U24G | 0.01
159 | C11A C32G | 0.07
160 | C11A C32A | 0.06
161 | C11A C32U | 0.06
162 | A10G G50C | 0.82
163 | A10G G50U | 0.98
164 | A10G G50A | 0.49
165 | A10U A17C | 0.04
166 | A10U A17U | 0.08
167 | A10U A17G | 0.07

— the RNAGym collection of RNA variant scans (doi:10.1002/anie.201605470)
